Measured values taken from ChEMBL document CHEMBL3085691, “Discovery of tryptanthrin derivatives as potent inhibitors of indoleamine 2,3-dioxygenase with therapeutic activity in Lewis lung cancer (LLC) tumor-bearing mice” (J Med Chem, 2013).
Active and inactive are the calls of the source. No cut-off for these calls is given here.

Assays:
[1] = system: Lewis lung carcinoma cell line; test: Antitumor activity against mouse LLC cells allografted in C57BL/6 mouse assessed as reduction in tumor volume at 200 mg/kg, po qd after 14 days; format: functional; settings: 336 h, read-out: TGI
Mus musculus [2] = test: Reduction of Foxp3 expression in nucleus of C57BL/6 mouse tumor allografted with mouse LLC cells at 200 mg/kg, po qd after 14 days by immunohistochemical analysis
[3] = DPPH radical scavenging activity assessed as reducing ability at 5 to 160 uM after 30 mins by spectrophotometry; settings: 0.5 h
[4] = biological target: T1, Indoleamine 2,3-dioxygenase 1 (Homo sapiens, UniProt P14902); test: Uncompetitive inhibition of human recombinant IDO1 using L-tryptophan as substrate
Method in brief: (§1)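 Reversibility and inhibition mode taken from kinetic graphical plots of recombinant human IDO-1 activity. The enzyme assay used a methylene blue/ascorbate regeneration system. Ki derived by plotting [S]/V against inhibitor concentration.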
Target sequence in this assay (P14902 whole entry): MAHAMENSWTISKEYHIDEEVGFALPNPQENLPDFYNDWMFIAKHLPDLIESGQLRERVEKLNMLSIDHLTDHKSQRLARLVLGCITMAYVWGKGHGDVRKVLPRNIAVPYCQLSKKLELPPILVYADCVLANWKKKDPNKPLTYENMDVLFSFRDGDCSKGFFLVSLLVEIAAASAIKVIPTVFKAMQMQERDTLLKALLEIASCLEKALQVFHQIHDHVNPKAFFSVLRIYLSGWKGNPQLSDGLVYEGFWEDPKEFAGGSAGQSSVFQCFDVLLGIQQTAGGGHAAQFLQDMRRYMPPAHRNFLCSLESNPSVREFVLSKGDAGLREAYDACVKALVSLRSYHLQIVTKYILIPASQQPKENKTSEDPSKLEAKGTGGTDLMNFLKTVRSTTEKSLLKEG

[5] = biological target: T1, Indoleamine 2,3-dioxygenase 1; test: Binding affinity to human IDO1 by SPR assay
Method in brief: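 SPR at 25 °C on purified human IDO-1 immobilized on a CM5 sensor chip, compound injected at a series of concentrations. Running buffer PBS with 0.1% dodecylmaltoside, 0.05 mM EDTA and 5% DMSO, pH 7.4. KD taken as the equilibrium dissociation constant from instrument evaluation.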
Target sequence in this assay (P14902 whole entry): as above

[6] = biological target: T1, Indoleamine 2,3-dioxygenase 1; test: Inhibition of human IDO1 expressed in HEK293 cells assessed as kynurenine release after 5 hrs by spectrophotometry; format: cell-based
Mus musculus [7] = test: Upregulation of IDO1 expression in cytoplasm of C57BL/6 mouse tumor allografted with mouse LLC cells at 200 mg/kg, po qd after 14 days by immunohistochemical analysis; format: functional, organism-based; design: dose 200 mg/kg
Method in brief: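 LLC allografts in C57BL/6 mice, sc at 2 × 10^6 cells. Oral dosing once daily at 200 mg/kg or 0.5% CMC vehicle from 5 mm tumor diameter for 14 days. Tumors and TDLNs cut into 5 μm sections with heat antigen retrieval. Rabbit Foxp3 Ab (1/100) or mouse IDO-1 Ab (1/50) applied 1 h, then Alexa Fluor secondary 30 min. Nuclei counterstained; imaged at ×200.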

Mus musculus [8] = test: In vivo inhibition of IDO1 in C57BL/6 mouse allografted with mouse LLC cells assessed as kynurenine to tryptophan ratio in plasma at 200 mg/kg, po qd after 14 days by HPLC analysis relative to control; format: functional, organism-based; design: dose 200 mg/kg
Method in brief: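 C57BL/6 mice, 8 weeks old, given 2 × 10^6 LLC cells sc in right forelimb and randomized to three groups. Oral dosing once daily from 5 mm tumor diameter with 0.5% CMC vehicle or 200 mg/kg. Plasma taken after 14 days. Trp and Kyn measured by HPLC and Kyn/Trp ratio calculated, n = 9−10. One-way ANOVA against vehicle.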

[9] = biological target: T1, Indoleamine 2,3-dioxygenase 1; test: Competitive inhibition of human recombinant IDO1 using L-tryptophan as substrate
Target sequence in this assay (P14902 whole entry, looked up): as the sequence (P14902 whole entry) above

[10] = biological target: T1, Indoleamine 2,3-dioxygenase 1; test: Mixed competitive inhibition of human recombinant IDO1 using L-tryptophan as substrate; method in brief: as §1
Target sequence in this assay (P14902 whole entry): as above

[11] = DPPH radical scavenging activity assessed as reducing ability at […] after 30 mins by spectrophotometry; format: physicochemical; settings: 0.5 h
Method in brief: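 Tryptanthrins at 5, 10, 20, 40, 80 or 160 μM in DMSO (100 μL) mixed with 100 μL DPPH radical (100 μM in ethanol, acetate-buffered pH 5.5). Absorbance at 517 nm read after 30 min gentle shaking in the dark. Ascorbic acid as reference. Triplicates.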

[12] = biological target: T1, Indoleamine 2,3-dioxygenase 1; test: Inhibition of human recombinant IDO1 using L-tryptophan as substrate
Target sequence in this assay (P14902 whole entry): as above

Row | SMILES | Activity [3] | IC50 [4] [µM] | Ki [4] [µM] | IC50 [6] [µM] | also measured
1 | O=C1c2cc(F)ccc2-n2c1nc1ccccc1c2=O | Not Active | 0.534 | 0.161 | 0.023 | inhibition in vivo at 200 mg/kg [1]: 62%; Activity (Mus musculus [2]): Active; Kd [5]: 46.8 µM; Activity (Mus musculus [7]): Active; inhibition (Mus musculus [8]): Active
2 | O=C1c2cc(Cn3cc(-c4ccccc4)nn3)ccc2-n2c1nc1ccc(F)cc1c2=O | – | – | – | – | inhibition [6]: inactive; inhibition [9]: inactive
3 | O=C1c2ccccc2-n2c1nc1ccccc1c2=O [TRYPTANTHRIN] | Not Active | – | – | 0.0537 | IC50 [10]: 7.15 µM; Ki [10]: 4.81 µM
4 | O=C1c2ccc(Cl)cc2-n2c1nc1ccccc1c2=O | – | 74.4 | 49.4 | 0.183 | –
5 | O=C1O[C@H]([C@@H](O)CO)C(O)=C1O [ASCORBIC ACID] | – | – | – | – | Activity [11]: Active
6 | Cc1ccc2c(c1)C(=O)c1nc3ccccc3c(=O)n1-2 | – | – | – | – | IC50 [10]: 121 µM; Ki [10]: 219 µM
7 | O=C1c2ccccc2N[C@H]2[C@H](O)c3cc(F)ccc3N12 | – | 6.21 | 4.54 | 0.0243 | –
8 | O=C1c2cc(F)ccc2-n2c1nc1ccc(F)cc1c2=O | – | 2.72 | 5.48 | 0.466 | –
9 | O=C1c2ccccc2N[C@H]2[C@H](O)c3ccccc3N12 | – | 16 | 8.58 | 0.779 | –
10 | O=C1c2cc(Br)ccc2-n2c1nc1ccccc1c2=O | Not Active | 0.574 | 0.389 | 0.0539 | –
11 | O=C1c2c(Cl)cccc2-n2c1nc1ccccc1c2=O | Not Active | 8.19 | 9.65 | 0.0271 | –
12 | O=C1c2cc([N+](=O)[O-])ccc2-n2c1nc1ccccc1c2=O | Not Active | 0.103 | 0.054 | – | –
13 | O=C1c2cc(F)ccc2N[C@H]2[C@H](O)c3ccccc3N12 | – | – | – | – | IC50 [12]: 451 µM
14 | O=C1c2ccccc2-n2c1nc1ccc(F)cc1c2=O | – | – | – | – | IC50 [12]: 864 µM
